Reference: ChEMBL document CHEMBL4014306, “Pyrazolopyrimidines as Potent Stimulators for Transient Receptor Potential Canonical 3/6/7 Channels” (J Med Chem, 2017)
Blank lines part the entries; values can stand above or below the compound they belong to. Active and inactive are the calls of the source. The rule behind the calls is not given here.

What was measured:
Assay type in all cases: cell-based
[1] = target: Transient receptor potential cation channel subfamily A member 1 (Homo sapiens) (UniProt O75762); experiment: Inhibition of human TRPA1 expressed in HEK293 cells assessed as decrease in flufenamic acid-evoked increase in intracellular calcium level at 22 uM preincubated for 2 mins followed by flufenamic acid addition measured for 2.5 mins by Fluo8-AM dye-based fluorescence assay relative to control
In short: (§1)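 Same TRP panel as for the stimulation tests, with FMP dye for TRPC4 and M5 and Fluo8-AM for TRPA1, V1 and M8. Compound applied for 2 min before the channel agonist (TRPC4: 1 μM DAMGO). Inhibition of the agonist response measured on a FlexStation at 32 °C.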

[2] = target: Transient receptor potential cation channel subfamily V member 1 (Homo sapiens) (UniProt Q8NER1); experiment: Inhibition of human TRPV1 expressed in HEK293 cells assessed as decrease in capsaicin-evoked increase in intracellular calcium level at 22 uM preincubated for 2 mins followed by capsaicin addition measured for 2.5 mins by Fluo8-AM dye-based fluorescence assay relative to control; in short: as §1
[3] = Selectivity ratio of EC50 for mouse TRPC6 expressed in HEK293 cells co-expressing Gq11-PLCbeta fused M5 receptor assessed as increase in intracellular calcium level to EC50 for human TRPC3 expressed in HEK293 cells assessed as induction of membrane depolarization in presence of 0.5 mM Ca2+
[4] = target: T1, Short transient receptor potential channel 3 (Homo sapiens) (UniProt Q13507); experiment: Agonist activity at human TRPC3 expressed in HEK293 cells assessed as increase in intracellular calcium level measured for 2.5 mins by Fluo-8-AM dye based fluorescence assay
T1 sequence (whole entry): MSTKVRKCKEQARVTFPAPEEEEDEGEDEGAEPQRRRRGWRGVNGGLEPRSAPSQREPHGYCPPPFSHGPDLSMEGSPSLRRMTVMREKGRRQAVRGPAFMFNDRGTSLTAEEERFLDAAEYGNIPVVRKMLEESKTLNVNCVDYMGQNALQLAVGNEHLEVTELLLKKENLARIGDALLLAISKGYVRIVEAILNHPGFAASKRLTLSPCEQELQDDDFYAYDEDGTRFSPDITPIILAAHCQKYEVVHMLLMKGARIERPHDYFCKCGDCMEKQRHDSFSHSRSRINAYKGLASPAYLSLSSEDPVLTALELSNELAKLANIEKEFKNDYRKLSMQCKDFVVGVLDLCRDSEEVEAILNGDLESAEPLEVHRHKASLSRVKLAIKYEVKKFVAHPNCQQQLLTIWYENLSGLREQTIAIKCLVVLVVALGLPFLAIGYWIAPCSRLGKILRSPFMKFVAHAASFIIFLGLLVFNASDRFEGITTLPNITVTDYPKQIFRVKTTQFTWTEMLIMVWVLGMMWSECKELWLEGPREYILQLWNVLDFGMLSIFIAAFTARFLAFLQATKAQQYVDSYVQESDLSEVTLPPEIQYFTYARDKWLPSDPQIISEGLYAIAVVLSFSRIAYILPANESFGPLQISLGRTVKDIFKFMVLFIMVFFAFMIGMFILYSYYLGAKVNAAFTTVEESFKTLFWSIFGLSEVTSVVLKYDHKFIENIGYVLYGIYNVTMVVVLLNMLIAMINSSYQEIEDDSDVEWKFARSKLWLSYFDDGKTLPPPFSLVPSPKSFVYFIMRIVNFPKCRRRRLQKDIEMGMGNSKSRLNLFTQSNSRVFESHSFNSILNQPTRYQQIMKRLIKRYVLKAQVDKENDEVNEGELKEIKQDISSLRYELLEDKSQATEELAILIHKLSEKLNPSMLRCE
In short: (§2)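 HEK293 cells stably expressing human TRPC3, run on a FlexStation at 32 °C. Loaded with FMP dye, or Fluo-type Ca2+ dye with 2 mM probenecid. Extracellular NaCl/HEPES saline, pH 7.4, with 2 mM Ca2+ (standard) or 0.5 mM Ca2+. Read as F/F0. In 0.5 mM Ca2+, FMP EC50 from a Hill fit, n = 6.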

[5] = tested on: HEK293; experiment: Induction of membrane potential depolarization in HEK293 cells measured for 2.5 mins by FLIPR assay; settings: human, hek293, 2.5 min
In short: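 Parental HEK293 cells on a FlexStation at 32 °C, loaded with Fluo4-AM or FMP dye, in 2 mM Ca2+ extracellular saline, pH 7.4. Compound added and fluorescence read as F/F0.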

[6] = target: T1, Short transient receptor potential channel 3 (Homo sapiens); experiment: Agonist activity at human TRPC3 expressed in HEK293 cells assessed as induction of membrane depolarization measured for 2.5 mins in presence of 2 mM Ca2+ by FLIPR membrane potential dye-based fluorescence assay; in short: as §2
[7] = organism: Rattus norvegicus; experiment: Agonist activity at TRPC6 in rat primary glomerular mesangial cells assessed as increase in intracellular calcium level at 1 uM in presence of TRPC inhibitor […] by Fluo4-AM dye-based fluorescence assay
In short: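 Rat glomerular mesangial cells, isolated by graded sieving from male Sprague–Dawley rats, collagenase-digested, cultured in RPMI 1640 with 17% FBS. Grown overnight on coverslips, then loaded with 10 μM Fluo4-AM and 0.02% pluronic F-127 for 1 h at 37 °C in 1 mM Ca2+ saline, pH 7.4. Compound at 1 μM. Confocal imaging, ex 488/em 515 nm, read as F/F0. For the 2-APB condition, 30 μM 2-APB for 2 min beforehand and kept during compound application.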

Transient receptor potential cation channel subfamily A member 1 (Homo sapiens), sequence (O75762 whole entry): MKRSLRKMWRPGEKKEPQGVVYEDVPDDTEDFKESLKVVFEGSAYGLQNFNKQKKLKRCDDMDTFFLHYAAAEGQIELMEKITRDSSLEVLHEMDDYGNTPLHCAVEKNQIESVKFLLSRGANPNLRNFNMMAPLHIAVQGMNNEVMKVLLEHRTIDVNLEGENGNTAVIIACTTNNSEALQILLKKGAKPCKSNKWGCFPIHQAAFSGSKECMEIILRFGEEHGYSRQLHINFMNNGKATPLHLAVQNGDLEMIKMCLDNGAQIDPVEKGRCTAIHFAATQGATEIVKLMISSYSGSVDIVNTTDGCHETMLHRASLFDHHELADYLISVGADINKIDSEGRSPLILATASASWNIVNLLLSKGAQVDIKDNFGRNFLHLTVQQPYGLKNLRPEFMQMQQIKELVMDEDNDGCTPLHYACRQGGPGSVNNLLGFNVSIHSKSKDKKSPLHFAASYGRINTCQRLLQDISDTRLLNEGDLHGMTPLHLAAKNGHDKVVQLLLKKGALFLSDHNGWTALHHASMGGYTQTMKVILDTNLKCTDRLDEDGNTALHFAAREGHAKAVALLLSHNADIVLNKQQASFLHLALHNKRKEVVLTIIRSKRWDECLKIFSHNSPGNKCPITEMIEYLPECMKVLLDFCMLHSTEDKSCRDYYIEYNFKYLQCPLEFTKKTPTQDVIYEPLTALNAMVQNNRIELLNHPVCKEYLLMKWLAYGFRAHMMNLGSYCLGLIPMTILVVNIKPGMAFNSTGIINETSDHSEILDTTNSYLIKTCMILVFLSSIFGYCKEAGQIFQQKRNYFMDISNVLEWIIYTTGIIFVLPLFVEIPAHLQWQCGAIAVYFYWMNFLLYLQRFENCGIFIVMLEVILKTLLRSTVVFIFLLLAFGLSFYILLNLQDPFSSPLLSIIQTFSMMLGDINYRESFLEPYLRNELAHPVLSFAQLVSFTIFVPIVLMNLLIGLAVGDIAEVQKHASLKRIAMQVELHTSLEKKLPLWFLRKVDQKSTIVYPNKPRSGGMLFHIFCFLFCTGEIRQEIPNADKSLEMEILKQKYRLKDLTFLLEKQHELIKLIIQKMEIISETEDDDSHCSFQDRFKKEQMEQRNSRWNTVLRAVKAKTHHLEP
Transient receptor potential cation channel subfamily V member 1 (Homo sapiens), sequence (Q8NER1 whole entry, the tested form may be a part): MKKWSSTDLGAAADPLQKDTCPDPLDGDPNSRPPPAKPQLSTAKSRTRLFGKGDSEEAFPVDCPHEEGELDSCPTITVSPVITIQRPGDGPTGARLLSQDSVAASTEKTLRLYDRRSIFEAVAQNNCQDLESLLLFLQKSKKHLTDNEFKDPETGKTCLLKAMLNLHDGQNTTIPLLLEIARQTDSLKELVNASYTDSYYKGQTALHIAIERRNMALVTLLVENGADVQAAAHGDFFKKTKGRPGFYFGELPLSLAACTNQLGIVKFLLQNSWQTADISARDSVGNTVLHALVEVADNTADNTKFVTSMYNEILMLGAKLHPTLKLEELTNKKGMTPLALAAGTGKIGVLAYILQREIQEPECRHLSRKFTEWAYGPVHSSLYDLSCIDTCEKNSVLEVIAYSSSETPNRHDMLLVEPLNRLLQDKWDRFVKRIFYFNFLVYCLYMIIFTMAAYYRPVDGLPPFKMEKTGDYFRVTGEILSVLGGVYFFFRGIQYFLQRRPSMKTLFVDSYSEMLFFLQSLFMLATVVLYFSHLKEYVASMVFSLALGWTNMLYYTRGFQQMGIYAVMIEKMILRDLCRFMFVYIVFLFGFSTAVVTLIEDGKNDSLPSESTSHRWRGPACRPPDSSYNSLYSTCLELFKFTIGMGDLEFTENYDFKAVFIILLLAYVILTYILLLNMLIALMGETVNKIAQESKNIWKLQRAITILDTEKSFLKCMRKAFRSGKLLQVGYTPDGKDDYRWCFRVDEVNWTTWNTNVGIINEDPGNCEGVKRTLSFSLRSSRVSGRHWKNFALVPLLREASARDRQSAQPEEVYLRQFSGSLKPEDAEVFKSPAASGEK

- inhibition [1]: < 20%
- inhibition [2]: < 20%
Structure (SMILES): CCOC(=O)N1CCC(c2cc(O)n3nc(C)c(-c4ccc(C(F)(F)F)cc4)c3n2)CC1
- Ratio EC50 [3]: > 70

Structure (SMILES): CCOC(=O)N1CCC(c2cc(O)n3nc(C)c(-c4ccc(F)cc4)c3n2)CC1
- Activity [4]: inactive
- Activity [5]: Non-Toxic
- Activity [6]: inactive

Structure (SMILES): Cc1nn2c(O)cc(C3CCN(C(=O)OCc4ccccc4)CC3)nc2c1-c1ccc(F)cc1
- Activity [7]: inactive
